Measured values: ChEMBL document CHEMBL2424622, “Development of amino-pyrimidine inhibitors of c-Jun N-terminal kinase (JNK): kinase profiling guided optimization of a 1,2,3-benzotriazole lead” (Bioorg Med Chem Lett, 2013)

Legend:
[1] = molecular target: Tyrosine-protein kinase Yes (Homo sapiens) (UniProt P07947); assay: Competitive binding affinity to YES (unknown origin) at 10 uM in presence of ATP relative to control
Outline: (§1)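 In vitro ATP-site competition binding assay across a diverse panel of 128 kinases, with compound tested at a single concentration. Kinase selectivity scores (S15) were calculated from the panel profiles.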

[2] = molecular target: Casein kinase II subunit alpha (Homo sapiens) (UniProt P68400); assay: Competitive binding affinity to CSNK2A1 (unknown origin) at 10 uM in presence of ATP relative to control
[3] = molecular target: T1, Serine/threonine-protein kinase Nek2 (Homo sapiens) (UniProt P51955); assay: Competitive binding affinity to NEK2 (unknown origin) at 10 uM in presence of ATP relative to control; outline: as §1
T1 sequence (whole entry): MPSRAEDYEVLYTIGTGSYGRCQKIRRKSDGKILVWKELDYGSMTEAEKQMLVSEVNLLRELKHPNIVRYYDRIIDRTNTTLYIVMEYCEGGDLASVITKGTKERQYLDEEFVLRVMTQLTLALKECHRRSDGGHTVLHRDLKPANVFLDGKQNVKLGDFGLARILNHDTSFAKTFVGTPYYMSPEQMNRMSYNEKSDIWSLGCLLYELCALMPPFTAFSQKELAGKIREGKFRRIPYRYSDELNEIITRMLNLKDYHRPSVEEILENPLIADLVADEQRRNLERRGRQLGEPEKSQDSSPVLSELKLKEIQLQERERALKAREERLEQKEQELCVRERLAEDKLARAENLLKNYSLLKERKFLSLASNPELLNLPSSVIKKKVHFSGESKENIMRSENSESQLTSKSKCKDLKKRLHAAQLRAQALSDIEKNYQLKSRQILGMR

[4] = molecular target: T2, Mitogen-activated protein kinase 8 (Homo sapiens, UniProt P45983); assay: Competitive binding affinity to JNK1 (unknown origin) at 10 uM in presence of ATP relative to control
Outline: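 In vitro ATP-site competition binding assay across a diverse panel of 128 kinases, with each compound tested at a single concentration. Kinase binding is expressed relative to control.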

[5] = molecular target: MAP kinase-interacting serine/threonine-protein kinase 2 (Homo sapiens) (UniProt Q9HBH9); assay: Competitive binding affinity to MKNK2 (unknown origin) at 10 uM in presence of ATP relative to control; outline: as §1
[6] = molecular target: Insulin-like growth factor 1 receptor (Homo sapiens) (UniProt P08069); assay: Competitive binding affinity to IGF1R (unknown origin) at 10 uM in presence of ATP relative to control
Outline: (§2)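 In vitro ATP-site competition binding assay, part of profiling against a diverse panel of 128 kinases. Each compound was tested at a single concentration of 10 µM. Kinome selectivity was summarized as S15 selectivity scores.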

[7] = molecular target: T3, Ephrin type-A receptor 6 (Homo sapiens) (UniProt Q9UF33); assay: Competitive binding affinity to EPHA6 (unknown origin) at 10 uM in presence of ATP relative to control; outline: as §2
T3 sequence (whole entry): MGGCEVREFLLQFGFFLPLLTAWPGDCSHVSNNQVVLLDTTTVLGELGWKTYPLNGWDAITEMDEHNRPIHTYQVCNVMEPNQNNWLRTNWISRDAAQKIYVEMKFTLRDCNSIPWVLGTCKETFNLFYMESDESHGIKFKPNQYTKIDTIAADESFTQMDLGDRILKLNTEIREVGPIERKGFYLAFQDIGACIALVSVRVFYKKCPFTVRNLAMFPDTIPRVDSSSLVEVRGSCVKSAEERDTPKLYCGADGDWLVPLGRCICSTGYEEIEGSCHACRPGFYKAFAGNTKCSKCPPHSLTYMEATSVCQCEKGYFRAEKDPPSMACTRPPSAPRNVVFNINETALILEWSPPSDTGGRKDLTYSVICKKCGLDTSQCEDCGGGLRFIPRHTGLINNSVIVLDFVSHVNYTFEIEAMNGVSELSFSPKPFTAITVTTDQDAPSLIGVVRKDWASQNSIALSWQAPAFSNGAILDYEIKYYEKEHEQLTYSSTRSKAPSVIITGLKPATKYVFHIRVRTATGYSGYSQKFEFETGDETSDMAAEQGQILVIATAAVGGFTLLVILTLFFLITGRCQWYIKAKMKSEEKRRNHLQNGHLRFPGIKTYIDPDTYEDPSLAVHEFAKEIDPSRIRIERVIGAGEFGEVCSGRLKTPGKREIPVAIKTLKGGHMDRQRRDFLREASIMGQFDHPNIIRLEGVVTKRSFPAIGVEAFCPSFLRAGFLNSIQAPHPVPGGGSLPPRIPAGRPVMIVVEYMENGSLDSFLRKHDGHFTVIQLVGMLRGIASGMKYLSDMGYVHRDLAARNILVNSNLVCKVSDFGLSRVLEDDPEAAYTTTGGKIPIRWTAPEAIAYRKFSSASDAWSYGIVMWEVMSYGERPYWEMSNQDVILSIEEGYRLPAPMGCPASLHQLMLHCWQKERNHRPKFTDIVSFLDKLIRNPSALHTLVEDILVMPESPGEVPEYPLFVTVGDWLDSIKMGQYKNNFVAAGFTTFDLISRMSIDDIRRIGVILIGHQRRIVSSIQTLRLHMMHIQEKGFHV

[8] = molecular target: c-Jun N-terminal kinase, JNK (Homo sapiens, UniProt P45983+P53779+P45984); assay: Inhibition of JNK in human SW1353 cells assessed as inhibition of TNFalpha-induced c-Jun phosphorylation incubated for 30 mins prior to TNFalpha induction measured after 20 mins; type: cell-based
Outline: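 SW1353 cells were stimulated with TNFa, and the read-out was inhibition of phosphorylation of the downstream substrate c-Jun. Values are the mean of at least three experiments.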

[9] = molecular target: T4, 3-phosphoinositide-dependent protein kinase 1 (Homo sapiens) (UniProt O15530); assay: Competitive binding affinity to PDPK1 (unknown origin) at 10 uM in presence of ATP relative to control; outline: as §1
T4 sequence (whole entry): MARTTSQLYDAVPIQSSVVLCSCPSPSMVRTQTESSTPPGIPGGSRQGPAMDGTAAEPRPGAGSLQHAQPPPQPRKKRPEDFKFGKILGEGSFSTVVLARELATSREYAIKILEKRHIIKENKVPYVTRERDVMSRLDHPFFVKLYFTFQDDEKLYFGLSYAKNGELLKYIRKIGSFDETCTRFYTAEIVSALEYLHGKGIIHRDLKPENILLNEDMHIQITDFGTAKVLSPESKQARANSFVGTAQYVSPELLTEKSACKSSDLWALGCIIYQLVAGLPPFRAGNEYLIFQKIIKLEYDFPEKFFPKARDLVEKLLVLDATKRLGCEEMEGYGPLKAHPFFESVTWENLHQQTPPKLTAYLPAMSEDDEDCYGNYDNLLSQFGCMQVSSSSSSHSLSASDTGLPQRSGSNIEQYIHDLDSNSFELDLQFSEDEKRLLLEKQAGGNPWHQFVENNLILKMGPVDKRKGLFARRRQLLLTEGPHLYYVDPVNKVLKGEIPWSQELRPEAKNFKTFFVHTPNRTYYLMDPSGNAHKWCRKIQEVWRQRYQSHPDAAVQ

[10] = molecular target: T2, Mitogen-activated protein kinase 8

MAP kinase-interacting serine/threonine-protein kinase 2 (Homo sapiens), sequence (Q9HBH9 whole entry, looked up): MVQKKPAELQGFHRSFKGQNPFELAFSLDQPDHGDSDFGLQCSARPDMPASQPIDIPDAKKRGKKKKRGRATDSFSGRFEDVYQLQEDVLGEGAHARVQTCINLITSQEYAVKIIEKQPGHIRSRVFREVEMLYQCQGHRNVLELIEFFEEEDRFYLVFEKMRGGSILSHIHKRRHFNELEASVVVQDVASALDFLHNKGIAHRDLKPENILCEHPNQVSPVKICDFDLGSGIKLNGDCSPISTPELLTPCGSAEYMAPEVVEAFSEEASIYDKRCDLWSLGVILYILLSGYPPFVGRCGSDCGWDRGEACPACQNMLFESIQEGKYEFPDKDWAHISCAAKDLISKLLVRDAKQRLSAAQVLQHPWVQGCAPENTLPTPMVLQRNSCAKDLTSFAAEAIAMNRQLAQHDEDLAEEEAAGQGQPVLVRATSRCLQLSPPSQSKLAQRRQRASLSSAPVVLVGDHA
Casein kinase II subunit alpha (Homo sapiens), sequence (P68400 whole entry, looked up): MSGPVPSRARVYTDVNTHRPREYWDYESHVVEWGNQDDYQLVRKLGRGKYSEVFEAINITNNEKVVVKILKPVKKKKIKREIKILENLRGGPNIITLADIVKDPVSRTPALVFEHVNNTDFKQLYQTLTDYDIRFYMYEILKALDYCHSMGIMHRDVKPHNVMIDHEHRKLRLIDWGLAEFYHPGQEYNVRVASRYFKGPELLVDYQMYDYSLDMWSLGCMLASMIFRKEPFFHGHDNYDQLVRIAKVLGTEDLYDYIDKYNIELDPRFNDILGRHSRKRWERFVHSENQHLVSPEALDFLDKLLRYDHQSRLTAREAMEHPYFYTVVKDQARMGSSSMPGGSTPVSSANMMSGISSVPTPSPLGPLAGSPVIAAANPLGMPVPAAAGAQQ
Insulin-like growth factor 1 receptor (Homo sapiens), sequence (P08069 31-736 limits assumed): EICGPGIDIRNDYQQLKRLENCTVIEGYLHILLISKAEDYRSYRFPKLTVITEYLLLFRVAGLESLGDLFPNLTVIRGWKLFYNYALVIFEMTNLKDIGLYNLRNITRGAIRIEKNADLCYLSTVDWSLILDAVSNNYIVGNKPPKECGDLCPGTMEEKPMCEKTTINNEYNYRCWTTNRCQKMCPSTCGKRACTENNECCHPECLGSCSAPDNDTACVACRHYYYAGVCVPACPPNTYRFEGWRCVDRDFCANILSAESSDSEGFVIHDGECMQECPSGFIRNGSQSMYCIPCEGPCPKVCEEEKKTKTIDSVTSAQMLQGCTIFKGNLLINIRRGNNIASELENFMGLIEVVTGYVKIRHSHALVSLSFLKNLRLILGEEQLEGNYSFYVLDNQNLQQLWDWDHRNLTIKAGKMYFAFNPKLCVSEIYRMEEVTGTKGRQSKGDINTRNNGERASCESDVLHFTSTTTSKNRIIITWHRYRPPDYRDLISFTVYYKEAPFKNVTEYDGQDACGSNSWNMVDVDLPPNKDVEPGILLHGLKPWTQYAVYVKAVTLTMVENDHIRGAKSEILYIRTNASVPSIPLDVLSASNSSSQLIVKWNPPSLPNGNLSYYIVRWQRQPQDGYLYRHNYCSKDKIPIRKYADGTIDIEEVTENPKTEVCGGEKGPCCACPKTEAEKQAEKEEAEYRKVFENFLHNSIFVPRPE
Insulin-like growth factor 1 receptor (Homo sapiens), sequence (P08069 741-1367 limits assumed): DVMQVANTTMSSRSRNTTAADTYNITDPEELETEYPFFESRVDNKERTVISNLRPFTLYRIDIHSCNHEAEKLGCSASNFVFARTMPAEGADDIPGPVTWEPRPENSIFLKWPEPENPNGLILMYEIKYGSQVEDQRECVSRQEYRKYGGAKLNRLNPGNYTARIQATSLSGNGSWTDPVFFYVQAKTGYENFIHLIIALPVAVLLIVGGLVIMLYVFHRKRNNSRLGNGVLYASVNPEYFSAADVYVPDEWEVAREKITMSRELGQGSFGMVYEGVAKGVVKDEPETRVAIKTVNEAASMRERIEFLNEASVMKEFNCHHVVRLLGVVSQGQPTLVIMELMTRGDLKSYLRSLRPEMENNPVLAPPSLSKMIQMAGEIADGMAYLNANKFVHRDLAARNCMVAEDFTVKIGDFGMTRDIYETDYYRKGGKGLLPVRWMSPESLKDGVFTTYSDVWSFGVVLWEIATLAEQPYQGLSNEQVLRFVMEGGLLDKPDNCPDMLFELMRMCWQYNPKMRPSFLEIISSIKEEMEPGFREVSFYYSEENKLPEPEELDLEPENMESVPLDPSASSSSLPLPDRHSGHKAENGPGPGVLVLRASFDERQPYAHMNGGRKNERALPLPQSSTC
T2 sequence (P45983 whole entry): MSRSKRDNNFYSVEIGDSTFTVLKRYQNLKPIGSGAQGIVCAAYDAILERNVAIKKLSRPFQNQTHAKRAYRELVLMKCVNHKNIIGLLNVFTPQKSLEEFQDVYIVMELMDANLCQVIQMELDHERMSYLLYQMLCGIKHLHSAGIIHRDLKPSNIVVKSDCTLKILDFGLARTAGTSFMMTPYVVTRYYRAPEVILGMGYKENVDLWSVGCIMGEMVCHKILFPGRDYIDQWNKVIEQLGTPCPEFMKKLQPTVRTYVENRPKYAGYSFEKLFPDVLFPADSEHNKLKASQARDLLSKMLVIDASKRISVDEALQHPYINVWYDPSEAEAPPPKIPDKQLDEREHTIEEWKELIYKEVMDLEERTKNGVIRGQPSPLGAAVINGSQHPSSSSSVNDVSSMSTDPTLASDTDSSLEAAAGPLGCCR
Tyrosine-protein kinase Yes (Homo sapiens), sequence (P07947 2-543 limits assumed): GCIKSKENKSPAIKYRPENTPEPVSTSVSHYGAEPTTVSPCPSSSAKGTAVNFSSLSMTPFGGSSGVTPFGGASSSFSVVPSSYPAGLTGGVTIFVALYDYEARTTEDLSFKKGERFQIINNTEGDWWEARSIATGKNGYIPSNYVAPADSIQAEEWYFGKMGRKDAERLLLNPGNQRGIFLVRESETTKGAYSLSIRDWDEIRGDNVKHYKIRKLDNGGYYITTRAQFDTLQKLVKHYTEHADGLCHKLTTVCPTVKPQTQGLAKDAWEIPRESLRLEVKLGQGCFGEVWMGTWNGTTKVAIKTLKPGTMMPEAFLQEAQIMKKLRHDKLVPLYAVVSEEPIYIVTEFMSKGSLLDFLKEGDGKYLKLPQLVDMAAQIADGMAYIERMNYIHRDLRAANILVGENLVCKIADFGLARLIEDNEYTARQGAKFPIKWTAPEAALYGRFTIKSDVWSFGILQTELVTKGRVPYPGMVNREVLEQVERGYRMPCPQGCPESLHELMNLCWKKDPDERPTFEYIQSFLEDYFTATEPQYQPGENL

Row | inhibition [1] [%] | inhibition [2] [%] | inhibition [3] [%] | inhibition [4] [%] | inhibition [5] [%] | inhibition [6] [%] | inhibition [7] [%] | IC50 [8] [nM] | inhibition [9] [%] | IC50 [10] [nM] | Compound
1 | < 50 | 87 | < 50 | 99 | 75 | < 50 | < 50 | 2700 | < 50 | 55 | O[C@H]1CC[C@H](Nc2nccc(-n3ncc4ccccc43)n2)CC1
2 | < 50 | < 50 | < 50 | 98 | < 50 | < 50 | < 50 | 2000 | < 50 | 65 | O[C@H]1CC[C@H](Nc2nccc(-n3ccc4ccccc43)n2)CC1
3 | < 50 | 99 | < 50 | 99 | 100 | < 50 | < 50 | 540 | < 50 | 74 | N[C@H]1CC[C@H](Nc2nccc(-n3nnc4ccccc43)n2)CC1
4 | 78 | 98 | < 50 | 100 | 87 | 95 | < 50 | 2300 | 97 | 250 | O[C@H]1CC[C@H](Nc2nccc(-c3n[nH]c4ccccc34)n2)CC1
5 | < 50 | 80 | < 50 | 99 | 86 | < 50 | < 50 | 790 | < 50 | 29 | O[C@H]1CC[C@H](Nc2nccc(-n3nnc4ccccc43)n2)CC1
6 |  |  |  | > 85 |  |  |  | 1100 |  | 16 | CS(=O)(=O)CCCOc1cccc2c1ccn2-c1ccnc(N[C@H]2CC[C@H](C(=O)N3CCC(O)CC3)CC2)n1
7 | < 50 | 71 | < 50 | 100 | 97 | < 50 | < 50 | 1800 | < 50 | 63 | O=C([C@H]1CC[C@H](Nc2nccc(-n3nnc4ccccc43)n2)CC1)N1CCOCC1
